Consider 10 compounds from ChEMBL document CHEMBL1121540, “Synthesis and antibacterial activity of new 1-oxa-1-dethiacephalosporins” (1980).

Molecules are shown by their SMILES. In brackets after ≈: the same amount, converted by molar mass.

What all share (format): functional
In one assay the test system is Bacillus subtilis. Kind of assay: In vitro minimum inhibitory concentration (MIC) against ATCC 6633 strain of Bacillus subtilis. In a few lines:
(§1)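 Agar dilution on heart infusion agar; the MIC is read as the lowest concentration that inhibits growth of the strain.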

The subject of the next assay is Escherichia coli. Kind of assay: In vitro minimum inhibitory concentration (MIC) against NIHJ JC-2 strain of Escherichia coli. In a few lines: as §1
The next assay relates to Klebsiella pneumoniae. Kind of assay: In vitro minimum inhibitory concentration (MIC) against Klebsiella pneumonia 12. In a few lines: as §1
A further assay relates to Proteus mirabilis. Kind of assay: In vitro minimum inhibitory concentration (MIC) against Proteus mirabilis 1. In a few lines:
as §1

Another assay has as its system Pseudomonas aeruginosa. Kind of assay: In vitro minimum inhibitory concentration (MIC) against NCTC 10490 strain of Pseudomonas aeruginosa. In a few lines:
as §1

Another assay relates to Serratia marcescens. Kind of assay: In vitro minimum inhibitory concentration (MIC) against Serratia marcescens. In a few lines:
as §1

For the next assay, the system named is Staphylococcus aureus. Kind of assay: In vitro minimum inhibitory concentration (MIC) against 209P JC-1 strain of Staphylococcus aureus. In a few lines:
as §1

By MIC is commonly meant the lowest concentration found to suppress growth. As for `CO/N=C(\C(=O)N[C@@H]1C(=O)N2C(C(=O)O)=CCO[C@H]12)c1csc(N)n1`, the MIC against Bacillus subtilis stood at 100 µg/mL (≈ 272 µM); with Escherichia coli it was 0.2 µg/mL (≈ 0.544 µM); against Klebsiella pneumoniae, 0.78 µg/mL (≈ 2.12 µM); in the assay on Proteus mirabilis, 0.2 µg/mL (≈ 0.544 µM); in the assay with Pseudomonas aeruginosa, 800 µg/mL (≈ 2180 µM); against Serratia marcescens it was 100 µg/mL (≈ 272 µM). Further, in the assay with Staphylococcus aureus, 25 µg/mL (≈ 68.1 µM) was the least that counted as inhibitory (MIC).
As to `C=CCO/N=C(\C(=O)N[C@@H]1C(=O)N2C(C(=O)O)=CCO[C@H]12)c1csc(N)n1`, the MIC in the assay on Bacillus subtilis stood at 100 µg/mL (≈ 254 µM); in the assay on Escherichia coli, 3.13 µg/mL (≈ 7.96 µM); in the assay with Klebsiella pneumoniae it was 1.56 µg/mL (≈ 3.97 µM); in the assay on Proteus mirabilis it was 0.1 µg/mL (≈ 0.254 µM); with Pseudomonas aeruginosa, 50 µg/mL (≈ 127 µM); with Serratia marcescens, 100 µg/mL (≈ 254 µM). In the assay with Staphylococcus aureus, this compound gave an MIC of 6.25 µg/mL (≈ 15.9 µM).
On to `C#CCO/N=C(\C(=O)N[C@@H]1C(=O)N2C(C(=O)O)=CCO[C@H]12)c1csc(N)n1`, for which the MIC against Bacillus subtilis was 25 µg/mL (≈ 63.9 µM); with Escherichia coli, 1.56 µg/mL (≈ 3.99 µM); in the assay on Klebsiella pneumoniae it was 0.2 µg/mL (≈ 0.511 µM); in the assay on Proteus mirabilis, 0.1 µg/mL (≈ 0.256 µM); in the assay with Pseudomonas aeruginosa it was 400 µg/mL (≈ 1020 µM); against Serratia marcescens it was 100 µg/mL (≈ 256 µM). The same compound displayed an MIC in the assay with Staphylococcus aureus of 12.5 µg/mL (≈ 31.9 µM).
With `CO/N=C(/C(=O)N[C@@H]1C(=O)N2C(C(=O)O)=CCO[C@H]12)c1csc(N)n1`, the MIC with Bacillus subtilis was 100 µg/mL (≈ 272 µM); in the assay on Escherichia coli, 6.25 µg/mL (≈ 17 µM); in the assay on Klebsiella pneumoniae, 1.56 µg/mL (≈ 4.25 µM); in the assay on Proteus mirabilis, 3.13 µg/mL (≈ 8.52 µM); against Pseudomonas aeruginosa, 800 µg/mL (≈ 2180 µM); with Serratia marcescens, 100 µg/mL (≈ 272 µM). In addition, the MIC in the assay with Staphylococcus aureus stood at 12.5 µg/mL (≈ 34 µM).
With `CC(C)O/N=C(\C(=O)N[C@@H]1C(=O)N2C(C(=O)O)=CCO[C@H]12)c1csc(N)n1`, the MIC turned out to be 50 µg/mL (≈ 126 µM) in the assay with Bacillus subtilis; 0.78 µg/mL (≈ 1.97 µM) against Escherichia coli; 0.78 µg/mL (≈ 1.97 µM) with Klebsiella pneumoniae; 0.2 µg/mL (≈ 0.506 µM) in the assay on Proteus mirabilis; 12.5 µg/mL (≈ 31.6 µM) with Pseudomonas aeruginosa; 25 µg/mL (≈ 63.2 µM) against Serratia marcescens. In the assay with Staphylococcus aureus, this compound registered an MIC of 12.5 µg/mL (≈ 31.6 µM).
For `CCCCO/N=C(\C(=O)N[C@@H]1C(=O)N2C(C(=O)O)=CCO[C@H]12)c1csc(N)n1`, the minimal inhibitory concentration (MIC) in the assay with Bacillus subtilis was 50 µg/mL (≈ 122 µM); in the assay on Escherichia coli, 0.78 µg/mL (≈ 1.91 µM); in the assay on Klebsiella pneumoniae it was 3.13 µg/mL (≈ 7.64 µM); against Proteus mirabilis, 0.78 µg/mL (≈ 1.91 µM); in the assay with Pseudomonas aeruginosa, 12.5 µg/mL (≈ 30.5 µM); against Serratia marcescens, 100 µg/mL (≈ 244 µM). The compound further showed an MIC against Staphylococcus aureus of 12.5 µg/mL (≈ 30.5 µM).
Take `CO/N=C(\C(=O)N[C@@H]1C(=O)N2C(C(=O)O)=CCO[C@H]12)c1ccccc1`: the MIC was determined as 25 µg/mL (≈ 72.4 µM) against Bacillus subtilis; 25 µg/mL (≈ 72.4 µM) with Escherichia coli; 12.5 µg/mL (≈ 36.2 µM) with Klebsiella pneumoniae; 6.25 µg/mL (≈ 18.1 µM) against Proteus mirabilis; 800 µg/mL (≈ 2320 µM) in the assay on Pseudomonas aeruginosa; 100 µg/mL (≈ 290 µM) against Serratia marcescens. In the assay with Staphylococcus aureus, the lowest concentration to inhibit growth (MIC) was 1.56 µg/mL (≈ 4.52 µM).
As to `CCO/N=C(\C(=O)N[C@@H]1C(=O)N2C(C(=O)O)=CCO[C@H]12)c1csc(N)n1`, the MIC in the assay on Bacillus subtilis came out at 50 µg/mL (≈ 131 µM); against Escherichia coli, 0.1 µg/mL (≈ 0.262 µM); in the assay on Klebsiella pneumoniae it was 0.1 µg/mL (≈ 0.262 µM); against Proteus mirabilis it was 0.05 µg/mL (≈ 0.131 µM); with Pseudomonas aeruginosa, 3.13 µg/mL (≈ 8.21 µM); in the assay on Serratia marcescens, 12.5 µg/mL (≈ 32.8 µM). For the same compound, in the assay on Staphylococcus aureus, 6.25 µg/mL (≈ 16.4 µM) was the least that counted as inhibitory (MIC).
Turning to `CO/N=C(\C(=O)N[C@@H]1C(=O)N2C(C(=O)O)=CCO[C@H]12)c1ccco1`, the MIC came to 50 µg/mL (≈ 149 µM) against Bacillus subtilis; 6.25 µg/mL (≈ 18.6 µM) against Escherichia coli; 1.56 µg/mL (≈ 4.65 µM) against Klebsiella pneumoniae; 0.78 µg/mL (≈ 2.33 µM) in the assay with Proteus mirabilis; 800 µg/mL (≈ 2390 µM) with Pseudomonas aeruginosa; 100 µg/mL (≈ 298 µM) in the assay with Serratia marcescens. In the assay on Staphylococcus aureus, the MIC is 12.5 µg/mL (≈ 37.3 µM).
Turning to `CO/N=C(\C(=O)N[C@@H]1C(=O)N2C(C(=O)O)=CCS[C@H]12)c1csc(N)n1` [CEFTIZOXIME], the MIC in the assay with Bacillus subtilis was 25 µg/mL (≈ 65.2 µM); against Escherichia coli it was 0.05 µg/mL (≈ 0.13 µM); against Klebsiella pneumoniae, 0.05 µg/mL (≈ 0.13 µM); in the assay on Proteus mirabilis it was 0.025 µg/mL (≈ 0.0652 µM); in the assay with Pseudomonas aeruginosa, 25 µg/mL (≈ 65.2 µM); in the assay on Serratia marcescens it was 50 µg/mL (≈ 130 µM). In the assay with Staphylococcus aureus, this compound registered an MIC of 6.25 µg/mL (≈ 16.3 µM).
